Data as given in ChEMBL document CHEMBL1143428, “Extended-spectrum-beta-lactamase-producing Enterobacteriaceae strains in various types of private health care centers” (2007).
≈ marks a conversion by molar mass, not a printed value.

Tests used:
Assay type in all cases: functional
Klebsiella aerogenes [1] = assay: Antimicrobial activity against Enterobacter aerogenes Ea1 expressing TEM-24b gene
How it was run: (§1)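 Clinical isolates from private health care centers. β-Lactamase content was assigned by isoelectric focusing, PCR with blaTEM-, blaSHV- and blaCTX-M-specific primers, and sequencing. MICs (μg/ml) were reported for amoxicillin, cefoxitin, cefotaxime, ceftazidime, imipenem and ertapenem. Amoxicillin, cefotaxime and ceftazidime were also tested with clavulanic acid held at a fixed 2 μg/ml.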

Escherichia coli [2] = assay: Antimicrobial activity against Escherichia coli Ec2 containing pEc1-D plasmid expressing CTX-M-15 TEM-1 OXA-1gene
How it was run: (§2)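 β-Lactam MICs (μg/ml) measured against clinical Enterobacteriaceae isolates collected from private health care centers. Enzyme content of each isolate was assigned by isoelectric focusing, PCR with blaTEM/blaSHV/blaCTX-M primers and sequencing, with cloning to separate coexisting TEM or SHV genes. In combination tests, the β-lactamase inhibitor clavulanic acid was held at a fixed 2 μg/ml.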

Escherichia coli [3] = assay: Antimicrobial activity against Escherichia coli Ec7 expressing SHV-12 IRT-6 gene; how it was run: as §1
Klebsiella aerogenes [4] = assay: Antimicrobial activity against Enterobacter aerogenes Ea1 expressing TEM-24b AmpC +/- TEM-1 or TEM-2 gene; how it was run: as §2
Proteus mirabilis [5] = assay: Antimicrobial activity against Proteus mirabilis Pm4 expressing TEM-21 gene; how it was run: as §1
Escherichia coli [6] = assay: Antimicrobial activity against Escherichia coli Ec1 containing pEc1-A plasmid expressing CTX-M-15 TEM-1 OXA-1 gene; how it was run: as §2
Klebsiella aerogenes [7] = assay: Antimicrobial activity against Enterobacter aerogenes Ea2 expressing TEM-3 gene; how it was run: as §1
Klebsiella pneumoniae [8] = assay: Antimicrobial activity against Klebsiella pneumoniae Kp4 expressing SHV-12 SHV-1 and plasmid-mediated cephalosporinase CMY-4; how it was run: as §2
Klebsiella pneumoniae [9] = assay: Antimicrobial activity against Klebsiella pneumoniae Kp2 expressing TEM-15 gene; how it was run: as §2
Escherichia coli [10] = assay: Antimicrobial activity against Escherichia coli Ec2 containing pEc1-B plasmid expressing CTX-M-15 TEM-1 OXA-1 gene; how it was run: as §1
Morganella morganii = assay: Antimicrobial activity against Morganella morganii expressing TEM-24b AmpC gene; how it was run: as §2
Klebsiella pneumoniae [11] = assay: Antimicrobial activity against Klebsiella pneumoniae Kp3 expressing SHV-2a TEM-1 gene; how it was run: as §2
Enterobacter cloacae = assay: Antimicrobial activity against Enterobacter cloacae Ecl1 expressing TEM-24b AmpC TEM-1 gene; how it was run: as §2
Escherichia coli [12] = assay: Antimicrobial activity against Escherichia coli Ec3 expressing CTX-M-15 TEM-1 OXA-1 gene; how it was run: as §2
Klebsiella pneumoniae [13] = assay: Antimicrobial activity against Klebsiella pneumoniae Kp1 expressing SHV-4 gene; how it was run: as §2
Klebsiella pneumoniae [14] = assay: Antimicrobial activity against Klebsiella pneumoniae Kp5 expressing plasmid-mediated cephalosporinase ACC-1 and TEM-1; how it was run: as §2
Proteus mirabilis [15] = assay: Antimicrobial activity against Proteus mirabilis Pm1-Pm3 expressing TEM-24b gene; how it was run: as §1
Escherichia coli [16] = assay: Antimicrobial activity against Escherichia coli Ec10 expressing TEM-24b gene; how it was run: as §2
Escherichia coli [17] = assay: Antimicrobial activity against Escherichia coli Ec9 expressing TEM-24b TEM-26 gene; how it was run: as §2
Escherichia coli [18] = assay: Antimicrobial activity against Escherichia coli Ec5 expressing CTX-M-2 TEM-1 gene; how it was run: as §2
Klebsiella aerogenes [19] = assay: Antimicrobial activity against Enterobacter aerogenes Ea2 expressing TEM-3 AmpC gene; how it was run: as §1
Klebsiella pneumoniae [20] = assay: Antimicrobial activity against Klebsiella pneumoniae Kp2 expressing TEM-15 TEM-17 TEM-1 gene; how it was run: as §2
Escherichia coli [21] = assay: Antimicrobial activity against Escherichia coli Ec2-a containing pEc1-C plasmid expressing CTX-M-15 OXA-1 gene; how it was run: as §1
Escherichia coli [22] = assay: Antimicrobial activity against Escherichia coli Ec8 expressing TEM-21 AmpC gene; how it was run: as §1
Escherichia coli [23] = assay: Antimicrobial activity against Escherichia coli Ec6 expressing CTX-M-14 gene; how it was run: as §2
Escherichia coli [24] = assay: Antimicrobial activity against Escherichia coli Ec4 expressing CTX-M-1 AmpC gene; how it was run: as §2
Klebsiella oxytoca = assay: Antimicrobial activity against Klebsiella oxytoca expressing TEM-11 gene; how it was run: as §1

SMILES | MIC (Klebsiella aerogenes [1]) | MIC (Escherichia coli [2]) | MIC (Escherichia coli [3]) | MIC (Klebsiella aerogenes [4]) | MIC (Proteus mirabilis [5]) | MIC (Klebsiella aerogenes [7]) | MIC (Klebsiella pneumoniae [8]) | MIC (Klebsiella pneumoniae [9]) | MIC (Escherichia coli [10]) | MIC (Morganella morganii) | MIC (Klebsiella pneumoniae [11]) | MIC (Enterobacter cloacae) | MIC (Escherichia coli [12]) | MIC (Klebsiella pneumoniae [13]) | MIC (Klebsiella pneumoniae [14]) | MIC (Proteus mirabilis [15]) | MIC (Escherichia coli [17]) | MIC (Escherichia coli [18]) | MIC (Klebsiella aerogenes [19]) | MIC (Klebsiella pneumoniae [20]) | further results
CO[C@@]1(NC(=O)Cc2cccs2)C(=O)N2C(C(=O)O)=C(COC(N)=O)CS[C@@H]21 [CEFOXITIN] | 8 µg/mL (≈ 18.7 µM) | 32 µg/mL (≈ 74.9 µM) | 64 µg/mL (≈ 150 µM) | 512 µg/mL (≈ 1200 µM) | 4 µg/mL (≈ 9.36 µM) | 32 µg/mL (≈ 74.9 µM) | 32 µg/mL (≈ 74.9 µM) | 4 µg/mL (≈ 9.36 µM) | 8 µg/mL (≈ 18.7 µM) | 128 µg/mL (≈ 299 µM) | 4 µg/mL (≈ 9.36 µM) | 512 µg/mL (≈ 1200 µM) | 32 µg/mL (≈ 74.9 µM) | 16 µg/mL (≈ 37.4 µM) | 8 µg/mL (≈ 18.7 µM) | 2 µg/mL (≈ 4.68 µM) | 4 µg/mL (≈ 9.36 µM) | 4 µg/mL (≈ 9.36 µM) | 128 µg/mL (≈ 299 µM) | 64 µg/mL (≈ 150 µM) | MIC (Escherichia coli [6]): 4 µg/mL (≈ 9.36 µM); MIC (Escherichia coli [16]): 8 µg/mL (≈ 18.7 µM); MIC (Escherichia coli [21]): 8 µg/mL (≈ 18.7 µM); MIC (Escherichia coli [22]): 128 µg/mL (≈ 299 µM); MIC (Escherichia coli [23]): 4 µg/mL (≈ 9.36 µM); MIC (Escherichia coli [24]): 64 µg/mL (≈ 150 µM); MIC (Klebsiella oxytoca): 8 µg/mL (≈ 18.7 µM)
C[C@@H](O)[C@H]1C(=O)N2C(C(=O)O)=C(SCCNC=N)C[C@H]12 [IMIPENEM ANHYDROUS] | 0.5 µg/mL (≈ 1.67 µM) | 0.5 µg/mL (≈ 1.67 µM) | 0.5 µg/mL (≈ 1.67 µM) | 0.5 µg/mL (≈ 1.67 µM) | 1 µg/mL (≈ 3.34 µM) | 0.5 µg/mL (≈ 1.67 µM) | 1 µg/mL (≈ 3.34 µM) | 0.5 µg/mL (≈ 1.67 µM) | 0.5 µg/mL (≈ 1.67 µM) | 4 µg/mL (≈ 13.4 µM) | 1 µg/mL (≈ 3.34 µM) | 1 µg/mL (≈ 3.34 µM) | 0.5 µg/mL (≈ 1.67 µM) | 0.5 µg/mL (≈ 1.67 µM) | 0.5 µg/mL (≈ 1.67 µM) | 1 µg/mL (≈ 3.34 µM) | 0.5 µg/mL (≈ 1.67 µM) | 0.5 µg/mL (≈ 1.67 µM) | 1 µg/mL (≈ 3.34 µM) | 0.5 µg/mL (≈ 1.67 µM) | MIC (Escherichia coli [21]): 0.5 µg/mL (≈ 1.67 µM); MIC (Escherichia coli [22]): 0.5 µg/mL (≈ 1.67 µM); MIC (Escherichia coli [23]): 0.5 µg/mL (≈ 1.67 µM); MIC (Escherichia coli [24]): 1 µg/mL (≈ 3.34 µM); MIC (Klebsiella oxytoca): 0.5 µg/mL (≈ 1.67 µM)
C[C@@H](O)[C@H]1C(=O)N2C(C(=O)O)=C(S[C@@H]3CN[C@H](C(=O)Nc4cccc(C(=O)O)c4)C3)[C@H](C)[C@H]12 [ERTAPENEM] | 0.02 µg/mL (≈ 0.0421 µM) | 0.05 µg/mL (≈ 0.105 µM) | 0.2 µg/mL (≈ 0.421 µM) | 0.05 µg/mL (≈ 0.105 µM) | 0.01 µg/mL (≈ 0.021 µM) | 0.02 µg/mL (≈ 0.0421 µM) | 0.01 µg/mL (≈ 0.021 µM) | 0.02 µg/mL (≈ 0.0421 µM) | 0.1 µg/mL (≈ 0.21 µM) | 0.02 µg/mL (≈ 0.0421 µM) | 0.02 µg/mL (≈ 0.0421 µM) | 0.5 µg/mL (≈ 1.05 µM) | 0.1 µg/mL (≈ 0.21 µM) | 0.02 µg/mL (≈ 0.0421 µM) | 0.05 µg/mL (≈ 0.105 µM) | 0.01 µg/mL (≈ 0.021 µM) | ≤ 0.01 µg/mL | 0.05 µg/mL (≈ 0.105 µM) | 0.2 µg/mL (≈ 0.421 µM) | 0.1 µg/mL (≈ 0.21 µM) | MIC (Escherichia coli [6]): 0.05 µg/mL (≈ 0.105 µM); MIC (Escherichia coli [16]): 0.02 µg/mL (≈ 0.0421 µM); MIC (Escherichia coli [21]): 0.2 µg/mL (≈ 0.421 µM); MIC (Escherichia coli [22]): 0.1 µg/mL (≈ 0.21 µM); MIC (Escherichia coli [23]): 0.02 µg/mL (≈ 0.0421 µM); MIC (Escherichia coli [24]): 0.05 µg/mL (≈ 0.105 µM); MIC (Klebsiella oxytoca): 0.1 µg/mL (≈ 0.21 µM)
CO/N=C(\C(=O)N[C@@H]1C(=O)N2C(C(=O)O)=C(COC(C)=O)CS[C@H]12)c1csc(N)n1 [CEFOTAXIME] | 1 µg/mL (≈ 2.2 µM) | 2 µg/mL (≈ 4.39 µM) | 16 µg/mL (≈ 35.1 µM) | 1 µg/mL (≈ 2.2 µM) | 2 µg/mL (≈ 4.39 µM) | 0.2 µg/mL (≈ 0.439 µM) | 16 µg/mL (≈ 35.1 µM) | 8 µg/mL (≈ 17.6 µM) | 64 µg/mL (≈ 141 µM) | 16 µg/mL (≈ 35.1 µM) | 2 µg/mL (≈ 4.39 µM) | 64 µg/mL (≈ 141 µM) | 512 µg/mL (≈ 1120 µM) | 8 µg/mL (≈ 17.6 µM) | 8 µg/mL (≈ 17.6 µM) | 0.5 µg/mL (≈ 1.1 µM) | 1 µg/mL (≈ 2.2 µM) | 32 µg/mL (≈ 70.3 µM) | 4 µg/mL (≈ 8.78 µM) | 64 µg/mL (≈ 141 µM) | MIC (Escherichia coli [6]): 256 µg/mL (≈ 562 µM); MIC (Escherichia coli [16]): 2 µg/mL (≈ 4.39 µM); MIC (Escherichia coli [21]): 256 µg/mL (≈ 562 µM); MIC (Escherichia coli [22]): 32 µg/mL (≈ 70.3 µM); MIC (Escherichia coli [23]): 32 µg/mL (≈ 70.3 µM); MIC (Escherichia coli [24]): 64 µg/mL (≈ 141 µM); MIC (Klebsiella oxytoca): 1 µg/mL (≈ 2.2 µM)
CC(C)(O/N=C(\C(=O)N[C@@H]1C(=O)N2C(C(=O)[O-])=C(C[n+]3ccccc3)CS[C@H]12)c1csc(N)n1)C(=O)O [CEFTAZIDIME] | 128 µg/mL (≈ 234 µM) | 1 µg/mL (≈ 1.83 µM) | 128 µg/mL (≈ 234 µM) | 256 µg/mL (≈ 468 µM) | 1 µg/mL (≈ 1.83 µM) | 16 µg/mL (≈ 29.3 µM) | 4 µg/mL (≈ 7.32 µM) | 32 µg/mL (≈ 58.5 µM) | 16 µg/mL (≈ 29.3 µM) | 128 µg/mL (≈ 234 µM) | 256 µg/mL (≈ 468 µM) | 512 µg/mL (≈ 937 µM) | 256 µg/mL (≈ 468 µM) | 128 µg/mL (≈ 234 µM) | 64 µg/mL (≈ 117 µM) | 8 µg/mL (≈ 14.6 µM) | 128 µg/mL (≈ 234 µM) | 1 µg/mL (≈ 1.83 µM) | 16 µg/mL (≈ 29.3 µM) | 512 µg/mL (≈ 937 µM) | MIC (Escherichia coli [6]): 64 µg/mL (≈ 117 µM); MIC (Escherichia coli [16]): 256 µg/mL (≈ 468 µM); MIC (Escherichia coli [21]): 256 µg/mL (≈ 468 µM); MIC (Escherichia coli [22]): 64 µg/mL (≈ 117 µM); MIC (Escherichia coli [23]): 4 µg/mL (≈ 7.32 µM); MIC (Escherichia coli [24]): 8 µg/mL (≈ 14.6 µM); MIC (Klebsiella oxytoca): 128 µg/mL (≈ 234 µM)
